Results on nine compounds are retold here after ChEMBL document CHEMBL3244269, “Synthesis of carboxyarylindoles and benzofurans as nonsteroidal antiinflammatory agents” (J Med Chem, 1977).

In data set [1] the test system is Rattus norvegicus. Kind of data set: Antiinflammatory activity in Wistar rat assessed as inhibition of carrageenan-induced paw edema at 200 mg/kg, po administered 30 mins prior challenge measured after 3 hrs relative to placebo-control. Format: functional. In a few lines: (§1)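 Fasted male Wistar rats, eight per group, dosed orally with 200 mg/kg as a saline-Tween 80 suspension (10 mL/kg), or placebo. After 30 min, 0.1 cm³ of 1% carrageenan in distilled water was injected into the left hind paw plantar surface. Paw volume was read by mercury displacement then and 3 h later. Mean volume increase was compared with placebo as percent inhibition.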
A general note: The carrageenan paw model is a standard test of acute inflammation.

In data set [2] the test system is Rattus norvegicus. Kind of data set: Toxicity in carrageenan-induced Wistar rat assessed as increase in paw edema at 200 mg/kg, po administered 30 mins prior challenge measured after 3 hrs relative to placebo-control. Format: organism-based. Also noted: dose 200 mg/kg, route oral. Particulars: in vivo. The method, boiled down:
as §1

The structures appear in SMILES notation.

In general, inhibition in vivo refers to the share of the control response that was lost under treatment. Regarding `O=C(O)c1cc(-n2c(-c3ccccc3)cc3c2CCc2ccccc2-3)ccc1O` [FENDOSAL], in the data set on Rattus norvegicus [1], the inhibition in vivo at 200 mg/kg was 64.2%.

With `COC(=O)c1cc(-c2cc3c(o2)CCCC3)ccc1O`, in the data set with Rattus norvegicus [1], the inhibition in vivo at 200 mg/kg worked out at 9.8%. In addition, the Activity result in the data set on Rattus norvegicus [2] is given as “Toxic”.

`O=C(O)c1cc(-n2c(-c3ccccc3)cc3c2CCCC3)ccc1O`: the inhibition in vivo at 200 mg/kg in the data set on Rattus norvegicus [1] was determined as 64%.

`O=C(O)c1cc(-c2cc3c(n2-c2ccccc2)CCCC3)ccc1O`: the inhibition in vivo at 200 mg/kg in the data set with Rattus norvegicus [1] is 25.8%.

Regarding `O=C(O)c1cc(-c2cc3c(o2)CCCC3)ccc1O`, the inhibition in vivo at 200 mg/kg in the data set on Rattus norvegicus [1] is 21.5%. Consider `COC(=O)c1cc(-c2cc3c(n2-c2ccccc2)CCc2ccccc2-3)ccc1O`, for which the inhibition in vivo at 200 mg/kg with Rattus norvegicus [1] was determined as 21.7%. For the same compound, the Activity result in the data set on Rattus norvegicus [2] is on record as “Toxic”. Consider `CC(=O)Oc1ccccc1C(=O)O` [ASPIRIN], for which the inhibition in vivo at 200 mg/kg in the data set with Rattus norvegicus [1] worked out at 65.3%. With `O=C(O)c1cc(-c2cc3c(n2-c2ccccc2)CCc2ccccc2-3)ccc1O`, the inhibition in vivo at 200 mg/kg in the data set with Rattus norvegicus [1] amounted to 37.5%.

As to `CCCCn1c(-c2ccc(O)c(C(=O)O)c2)cc2c1CCCC2`, in the data set on Rattus norvegicus [1], the inhibition in vivo at 200 mg/kg turned out to be 41%.
